Experiments:
[1] = tested on: Platelet; experiment: Inhibition of collagen-induced platelet aggregation in rabbit platelet-rich plasma at 100 ug/mL after 3 mins by turbidimetric method; type: functional, Oryctolagus cuniculus; design: scale not given: the % may be the effect or the level left
Method in brief: (§1)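 Preincubated with test agent or 0.5% DMSO (final, control) at 37° for 3 min, then ADP (20 μM), arachidonic acid (100 μM), collagen (10 μg/ml) or PAF (2 ng/ml) added. Stirred at 1200 rpm, turbidimetric aggregometry. Percent aggregation as mean ± SEM.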

[2] = tested on: Platelet; experiment: Inhibition of platelet activity factor-induced platelet aggregation in rabbit platelet-rich plasma at 100 ug/mL after 3 mins by turbidimetric method; type: functional, Oryctolagus cuniculus; design: scale not given: the % may be the effect or the level left; method in brief: as §1
[3] = tested on: Platelet; experiment: Inhibition of ADP-induced platelet aggregation in rabbit platelet-rich plasma at 100 ug/mL after 3 mins by turbidimetric method; type: functional, Oryctolagus cuniculus; design: scale not given: the % may be the effect or the level left
Method in brief: as §1, with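 “Washed rabbit platelets from EDTA-anticoagulated platelet-rich plasma, 4.5 × 10^8/ml in Tyrode's solution with 0.35% BSA. Preincubated” for “Preincubated”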

[4] = tested on: Platelet; experiment: Inhibition of arachidonic acid-induced platelet aggregation in rabbit platelet-rich plasma at 100 ug/mL after 3 mins by turbidimetric method; type: functional, Oryctolagus cuniculus; design: scale not given: the % may be the effect or the level left; method in brief: as §1
[5] = tested on: Platelet; experiment: Inhibition of collagen-induced platelet aggregation in rabbit platelet-rich plasma after 3 mins by turbidimetric method; type: functional; conditions: Oryctolagus cuniculus
[6] = tested on: Platelet; experiment: Inhibition of ADP-induced platelet aggregation in rabbit platelet-rich plasma at 25 ug/mL after 3 mins by turbidimetric method; type: functional, Oryctolagus cuniculus; design: scale not given: the % may be the effect or the level left
Method in brief: as §1, with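 “Washed rabbit platelets from EDTA-anticoagulated platelet-rich plasma, 4.5 × 10^8/ml in Tyrode's solution with 0.35% BSA. Preincubated” for “Preincubated”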

[7] = tested on: Platelet; experiment: Inhibition of platelet activity factor-induced platelet aggregation in rabbit platelet-rich plasma at 25 ug/mL after 3 mins by turbidimetric method; type: functional, Oryctolagus cuniculus; design: scale not given: the % may be the effect or the level left
Method in brief: as §1, with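 “Washed rabbit platelets from EDTA-anticoagulated platelet-rich plasma, 4.5 × 10^8/ml in Tyrode's solution with 0.35% BSA. Preincubated” for “Preincubated”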

[8] = tested on: Platelet; experiment: Inhibition of arachidonic acid-induced platelet aggregation in rabbit platelet-rich plasma at 25 ug/mL after 3 mins by turbidimetric method; type: functional, Oryctolagus cuniculus; design: scale not given: the % may be the effect or the level left
Method in brief: as §1, with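 “Washed rabbit platelets from EDTA-anticoagulated platelet-rich plasma, 4.5 × 10^8/ml in Tyrode's solution with 0.35% BSA. Preincubated” for “Preincubated”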

[9] = tested on: Platelet; experiment: Inhibition of collagen-induced platelet aggregation in rabbit platelet-rich plasma at 25 ug/mL after 3 mins by turbidimetric method; type: functional, Oryctolagus cuniculus; design: scale not given: the % may be the effect or the level left
Method in brief: as §1, with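 “Washed rabbit platelets from EDTA-anticoagulated platelet-rich plasma, 4.5 × 10^8/ml in Tyrode's solution with 0.35% BSA. Preincubated” for “Preincubated”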

[10] = tested on: Platelet; experiment: Inhibition of platelet activity factor-induced platelet aggregation in rabbit platelet-rich plasma at 50 ug/mL after 3 mins by turbidimetric method; type: functional, Oryctolagus cuniculus; design: scale not given: the % may be the effect or the level left
Method in brief: as §1, with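 “Washed rabbit platelets from EDTA-anticoagulated platelet-rich plasma, 4.5 × 10^8/ml in Tyrode's solution with 0.35% BSA. Preincubated” for “Preincubated”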

[11] = tested on: Platelet; experiment: Inhibition of ADP-induced platelet aggregation in rabbit platelet-rich plasma at 50 ug/mL after 3 mins by turbidimetric method; type: functional, Oryctolagus cuniculus; design: scale not given: the % may be the effect or the level left
Method in brief: as §1, with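 “Washed rabbit platelets from EDTA-anticoagulated platelet-rich plasma, 4.5 × 10^8/ml in Tyrode's solution with 0.35% BSA. Preincubated” for “Preincubated”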

[12] = tested on: Platelet; experiment: Inhibition of collagen-induced platelet aggregation in rabbit platelet-rich plasma at 50 ug/mL after 3 mins by turbidimetric method; type: functional, Oryctolagus cuniculus; design: scale not given: the % may be the effect or the level left
Method in brief: (§2)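 Washed rabbit platelets from EDTA-anticoagulated platelet-rich plasma, 4.5 × 10^8/ml in Tyrode's solution with 0.35% BSA. Preincubated with compound or 0.5% DMSO (final) at 37° for 3 min, stirred at 1200 rpm. Arachidonic acid (100 µM) or collagen (10 µg/ml) then added. Turbidimetric read-out on a Lumi-aggregometer gives % aggregation as mean ± SEM.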

[13] = tested on: Platelet; experiment: Inhibition of arachidonic acid-induced platelet aggregation in rabbit platelet-rich plasma at 50 ug/mL after 3 mins by turbidimetric method; type: functional, Oryctolagus cuniculus; design: scale not given: the % may be the effect or the level left; method in brief: as §2
[14] = tested on: Aorta; experiment: Inhibition of norepinephrine-induced Wistar rat thoracic aorta tonic contraction at 100 ug/mL after 15 mins; type: functional
Method in brief: (§3)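 Wistar rat thoracic aorta rings, about 5 mm, in Krebs solution at 37° gassed with 95% O2/5% CO2, under 1 g tension, equilibrated 90 min. Preincubated 15 min with compound or 0.1% DMSO (control), then stimulated with high K+ (80 mM) plus Ca2+ (1.9 mM) or norepinephrine 3 μM (phasic and tonic phases). Expressed as % of control contraction, mean ± SE, n = 3.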

[15] = tested on: Aorta; experiment: Inhibition of norepinephrine-induced Wistar rat thoracic aorta phasic contraction at 100 ug/mL after 15 mins; type: functional; method in brief: as §3
[16] = tested on: Aorta; experiment: Inhibition of K(+)/Ca(2+)-induced Wistar rat thoracic aorta contraction at 100 ug/mL after 15 mins; type: functional; method in brief: as §3
[17] = tested on: Aorta; experiment: Inhibition of norepinephrine-induced Wistar rat thoracic aorta tonic contraction at 10 ug/mL after 15 mins; type: functional; design: scale not given: the % may be the effect or the level left
Method in brief: (§4)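 Thoracic aorta rings (~5 mm) from Wistar rats of either sex (250–300 g) held in Krebs solution at 37° under 95% O2/5% CO2. Equilibrated 90 min at 1 g tension, then preincubated 15 min with compound or 0.1% DMSO. Contraction by norepinephrine (3 µM), phasic and tonic components, expressed as % of control contraction, mean ± SE, n = 3.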

[18] = tested on: Aorta; experiment: Inhibition of norepinephrine-induced Wistar rat thoracic aorta phasic contraction at 50 ug/mL after 15 mins; type: functional; design: scale not given: the % may be the effect or the level left; method in brief: as §4
[19] = tested on: Aorta; experiment: Inhibition of norepinephrine-induced Wistar rat thoracic aorta phasic contraction at 10 ug/mL after 15 mins; type: functional; design: scale not given: the % may be the effect or the level left; method in brief: as §4
[20] = tested on: Aorta; experiment: Inhibition of norepinephrine-induced Wistar rat thoracic aorta tonic contraction at 50 ug/mL after 15 mins; type: functional; design: scale not given: the % may be the effect or the level left; method in brief: as §4
[21] = tested on: Aorta; experiment: Inhibition of norepinephrine-induced Wistar rat thoracic aorta tonic contraction at 20 ug/mL after 15 mins; type: functional; design: scale not given: the % may be the effect or the level left; method in brief: as §4
[22] = tested on: Aorta; experiment: Inhibition of norepinephrine-induced Wistar rat thoracic aorta phasic contraction at 20 ug/mL after 15 mins; type: functional; design: scale not given: the % may be the effect or the level left; method in brief: as §4

| Compound | Activity [1] [%] | Activity [2] [%] | Activity [3] [%] | Activity [4] [%] | also measured |
| --- | --- | --- | --- | --- | --- |
| CC(=O)Oc1cc(OC(C)=O)c2c(=O)c(O[C@@H]3O[C@H](CO[C@@H]4O[C@@H](C)[C@H](OC(C)=O)[C@@H](OC(C)=O)[C@H]4OC(C)=O)[C@@H](OC(C)=O)[C@H](OC(C)=O)[C@H]3OC(C)=O)c(-c3ccc(OC(C)=O)c(OC(C)=O)c3)oc2c1 [RUTIN DECAACETATE] | 27.3 | 88.7 | 72.4 | 25.9 | – |
| CC(=O)Oc1cc(OC(C)=O)c2c(c1)C(=O)c1cc(C)cc(OC(C)=O)c1C2=O [EMODIN TRIACETATE] | 89.6 | 84.5 | 72.2 | 82.5 | – |
| COc1cc(OC(C)=O)c2c(=O)c(OC(C)=O)c(-c3ccc(OC(C)=O)c(OC(C)=O)c3)oc2c1 [RHAMNETIN TETRAACETATE] | 0 | 0 | – | 2.6 | Activity [5]: Dose-dependent effect |
| CC(=O)Oc1cc(OC(C)=O)c2c(=O)c(O[C@@H]3O[C@H](CO[C@@H]4OC[C@H](OC(C)=O)[C@H](OC(C)=O)[C@H]4OC(C)=O)[C@H](OC(C)=O)[C@H](OC(C)=O)[C@H]3OC(C)=O)c(-c3ccc(OC(C)=O)c(OC(C)=O)c3)oc2c1 | 38.5 | 87.7 | – | 78.3 | – |
| CC(=O)Oc1cc(OC(C)=O)c2c(=O)c(OC(C)=O)c(-c3ccc(OC(C)=O)c(OC(C)=O)c3)oc2c1 | 17.4 | 89.2 | – | 2.4 | – |
| COc1cc(O)c2c(c1)C(=O)c1cc(C)cc(O)c1C2=O [PHYSCION] | – | – | – | – | Activity [6]: 78.9%; Activity [7]: 80.7%; Activity [8]: 89.6%; Activity [9]: 86.8% |
| COc1cc(OC(C)=O)c2c(c1)C(=O)c1cc(C)cc(OC(C)=O)c1C2=O [PHYSCION DIACETATE] | – | – | – | – | Activity [6]: 76.5%; Activity [7]: 93.9%; Activity [8]: 90.3%; Activity [9]: 89.4% |
| Cc1cc(O)c2c(c1)C(=O)c1cccc(O)c1C2=O [CHRYSOPHANOL] | – | – | – | – | Activity [10]: 88.3%; Activity [11]: 82.6%; Activity [12]: 85.4%; Activity [13]: 90.6% |
| COc1ccc2c(c1)c(CC(=O)O)c(C)n2C(=O)c1ccc(Cl)cc1 [INDOMETHACIN] | 72.3 | 89.4 | 69.5 | 0 | – |
| Cc1cc(O)c2c(c1)C(=O)c1cc(O)cc(O)c1C2=O [EMODIN] | 75.7 | 76.4 | 65.1 | 33.6 | Activity [8]: 90.2%; Activity [12]: 83.3%; Activity [13]: 64.5% |
| CC(=O)Oc1cc(OC(C)=O)c2c(=O)c(OC(C)=O)c(-c3ccc(O[C@@H]4O[C@H](CO[C@@H]5O[C@@H](C)[C@H](OC(C)=O)[C@@H](OC(C)=O)[C@H]5O[C@@H]5O[C@@H](C)[C@H](OC(C)=O)[C@@H](OC(C)=O)[C@H]5OC(C)=O)[C@H](OC(C)=O)[C@H](OC(C)=O)[C@H]4OC(C)=O)cc3)oc2c1 [RHAMNUSTRIOSIDE UNDECAAACETATE] | 86.5 | 89.9 | – | 88.5 | – |
| COc1cc(OC(C)=O)c2c(=O)c(O[C@@H]3O[C@H](CO[C@@H]4O[C@@H](C)[C@H](O[C@@H]5O[C@@H](C)[C@H](OC(C)=O)[C@@H](OC(C)=O)[C@H]5OC(C)=O)[C@@H](OC(C)=O)[C@H]4OC(C)=O)[C@H](OC(C)=O)[C@H](OC(C)=O)[C@H]3OC(C)=O)c(-c3ccc(OC(C)=O)c(OC)c3)oc2c1 | 87.8 | 90.8 | – | 88.8 | – |
| C[C@@H]1O[C@@H](OC[C@H]2O[C@@H](Oc3c(-c4ccc(O)c(O)c4)oc4cc(O)cc(O)c4c3=O)[C@H](O)[C@@H](O)[C@@H]2O)[C@H](O)[C@H](O)[C@H]1O [RUTIN] | 87 | 91.1 | 75 | 93.5 | Contraction (% of control) [14]: 120.6%; Contraction as % of control [15]: 103.8%; Contraction as % of control [16]: 112.9% |
| O=c1c(O[C@@H]2O[C@H](CO[C@@H]3OC[C@H](O)[C@H](O)[C@H]3O)[C@H](O)[C@H](O)[C@H]2O)c(-c2ccc(O)c(O)c2)oc2cc(O)cc(O)c12 | – | – | – | – | Contraction (% of control) [14]: 108.4%; Contraction as % of control [15]: 100%; Contraction as % of control [16]: 100% |
| O=c1c(O[C@@H]2O[C@H](CO)[C@H](O)[C@H](O)[C@H]2O)c(-c2ccc(O)c(O)c2)oc2cc(O)cc(O)c12 [HYPEROSIDE] | 87.3 | 93.8 | 71.4 | 92.2 | Contraction (% of control) [14]: 98.8%; Contraction as % of control [15]: 100%; Contraction as % of control [16]: 120.9% |
| O=c1c(O)c(-c2ccc(O)c(O)c2)oc2cc(O)cc(O)c12 [QUERCETIN] | – | – | – | – | Contraction (% of control) [14]: 0%; Contraction as % of control [15]: 27%; Activity [17]: 101.9%; Activity [18]: 15%; Activity [19]: 105%; Activity [20]: 0%; Contraction as % of control [16]: 13.9%; Activity [21]: 29.1%; Activity [22]: 44.9% |
| COc1cc(OC(C)=O)c2c(=O)c(OC(C)=O)c(-c3ccc(OC(C)=O)c(OC)c3)oc2c1 [RHAMNAZIN TRIACETATE] | 14.3 | 84.5 | – | 10 | Activity [5]: Dose-dependent effect |
